# Sampled rows, rich in hits. Any-hit rate of the full collection: about 2.3%.
# MT1-MMP act inh: blockers of MT1-MMP proenzyme processing, primary screen, HT1080 RFP-PRO-GFP cells, GFP/RFP fluorescence; Matrix metalloproteinase-14 (Homo sapiens), P50281; GFP/RFP ratio change, % at 20 µM; GFP/RFP ratio fluorescence, overnight; percent of plate control window, DMSO zero; 360,000 compounds, 0.061% hits;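 active means GFP/RFP ratio change of at least 30% with cell ATP level not reduced by more than half and red fluorescence within 50% of control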
#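 system = RFP-PRO-GFP reporter HT1080 cells | dosing = 20 µM single dose, 1% DMSO | timing = overnight cell settling, then overnight compound exposure, 37 °C, 5% CO2 | read-out basis = GFP/RFP fluorescence ratio | controls = DMSO and RFP-L50D-GFP cell wells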
# Rpn11 block: Rpn11 (PSMD14) deubiquitinase inhibitors, primary screen, biochemical, fluorescence polarization, uHTS; 26S proteasome non-ATPase regulatory subunit 14 (Homo sapiens), O00487; human 26S proteasome, Ub4-pepOG fluorescence polarization; 20S core pre-blocked with epoxomicin; inhibition, % at 20 µM; 360,000 compounds, 0.59% hits; AID 588493, 2011;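 active means inhibition at 20 µM, scaled to each plate's controls, above about 33%, limit read from the data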
# CSN deneddyl inh: inhibitors of CSN-mediated cullin deneddylation, primary screen, biochemical, fluorescence polarization, uHTS. AID 651999, 2013. COP9 signalosome complex subunit 5 (Homo sapiens), Q92905. 360,000 compounds, 0.38% hits. Purified CSN, SCF-Nedd8-OG deneddylation. inhibition, % at 12.5 µM;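 active means pattern-corrected inhibition above about 35%, with an unprinted fluorescence ratio check between 0.5 and 1.5, limit read from the data, passing the limit was not always enough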;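 further: 0% = enzyme with substrate and 100% = substrate without enzyme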
# Target sequence (Q92905 whole entry, looked up, one chain of several): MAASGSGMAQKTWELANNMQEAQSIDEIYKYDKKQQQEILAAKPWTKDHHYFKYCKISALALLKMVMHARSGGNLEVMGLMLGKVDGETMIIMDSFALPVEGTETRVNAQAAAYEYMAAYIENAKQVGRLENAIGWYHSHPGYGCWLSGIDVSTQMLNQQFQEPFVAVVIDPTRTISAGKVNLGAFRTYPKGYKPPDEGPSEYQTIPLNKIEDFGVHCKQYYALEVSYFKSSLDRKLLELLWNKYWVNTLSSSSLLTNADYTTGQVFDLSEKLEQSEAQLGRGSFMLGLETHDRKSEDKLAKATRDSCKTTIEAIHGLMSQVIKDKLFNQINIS
#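 Assay system: purified human Csn5 enzyme expressed in HEK293T cells; Input: 0.24 nM Csn5 enzyme, final concentration; Reagent: 10 nM SCFSkp2-Nedd8OG; Compound dosing: 12.5 µM single point; Times: reaction 90 min, room temperature; Technique: fluorescence polarization readout.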
# SUMO1 PPI mod: modulators of SUMO1 protein-protein interactions, primary screen, biochemical, uHTS. Small ubiquitin-related modifier 1 (Homo sapiens), P63165. SUMO1 binding to a labelled peptide, TR-FRET, 1 h. inhibition, % at 20 µM. 360,000 compounds, 0.33% hits. AID 602429, 2012; in the data active means inhibition above about 37%
# Target sequence (P63165 whole entry, looked up): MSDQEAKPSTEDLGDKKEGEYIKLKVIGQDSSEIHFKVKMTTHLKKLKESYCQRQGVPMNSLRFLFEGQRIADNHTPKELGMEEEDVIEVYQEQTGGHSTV
# SKN-1 inh: suppressors of acrylamide-induced Pgst-4::GFP reporter in worms, primary screen, SKN-1 inhibitor project, whole organism, uHTS, GFP/RFP fluorescence ratio, strain VP596 | C. elegans VP596 Pgst-4::GFP/RFP ratio, 24 h | inhibition, % at 21.8 µM | 360,000 compounds, 0.49% hits | AID 624304, 2012;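 active means interference check ratio from 0.5 to 1.5 plus GFP to RFP signal ratio inhibition reaching or exceeding a fixed threshold, cut at about 30% in these data, passing the limit was not always enough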
# DNMT1 block: human DNMT1 methyltransferase inhibitors, primary screen, biochemical, molecular beacon, fluorescence, HinP1I cleavage, uHTS; DNA (cytosine-5)-methyltransferase 1 (Homo sapiens), P26358; inhibition (reported as % activation of signal), % at 10 µM; 360,000 compounds, 0.83% hits; in the data active means inhibition above about 50%
# Beacon interf DR: spectral interference with molecular beacon fluorescence, dose response, artefact control for DNMT1 inhibitor project, biochemical, fluorescent molecular beacon. shares compounds with DNMT1 block. spectral interference counter-screen. IC50, µM. 200 tested, under 10 active. AID 602382, 2012; call rule not given here
# DNMT1 confirm: DNMT1 methyltransferase inhibitor retest, confirmation, biochemical, molecular beacon, fluorescence, single concentration | inhibition, % at 10 µM | shares compounds with DNMT1 block | DNMT1 molecular beacon HinP1I cleavage | 2,300 compounds, 8% hits | AID 602385, 2012;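 active means average inhibition of at least 30% in the single-concentration confirmation test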
# DNMT1 interf: beacon fluorescence artifact counter-screen. shares compounds with DNMT1 block. 2,300 compounds, 1% hits. activation (fluorescence interference), % at 10 µM. DNMT1 molecular beacon spectral interference counterscreen, fluorescence 485/520;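 active means activation of at least 30% at 10 µM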;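 further: DNMT1 catalytic domain with a HinP1I cleavage step and a FAM/dabcyl DNA beacon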
# Rpn11 confirm: Rpn11 (PSMD14) deubiquitinase inhibitors, confirmation, biochemical, fluorescence polarization, single concentration; shares compounds with Rpn11 block; purified human 26S proteasome, Ub4-pepOG fluorescence polarization; proteasome pretreated with epoxomicin; inhibition, % at 20 µM; 1,900 compounds, 29% hits
# MMP-2 counter: MMP-2 enzyme inhibition, confirmation, counter-screen for RPN11 inhibitor project, biochemical, fluorescence, single concentration; 1,900 compounds, 4% hits; recombinant MMP-2, FRET peptide cleavage fluorescence; inhibition, % at 20 µM; shares compounds with Rpn11 block;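 further: human MMP-2 activated beforehand with APMA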
# Thrombin FP: bovine thrombin protease inhibition, confirmation, counter-screen for Rpn11 inhibitor project, biochemical, fluorescence polarization, single concentration; shares compounds with Rpn11 block; bovine thrombin cleavage of Ub4-pepOG; inhibition, % at 20 µM; 1,900 compounds, 13% hits;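 active means mean inhibition at least 40% at 20 µM, or signal 3 deviations below plate average, so some actives read negative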;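 further: plate controls were thrombin with DMSO for no effect and buffer wells lacking thrombin for full effect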
# MT1-MMP conf: MT1-MMP activation inhibitors, hit retest, confirmation, single concentration, fluorescence, HT1080 RFP-PRO-GFP cells. shares compounds with MT1-MMP act inh. inhibition, % at 20 µM. 200 compounds, 10% hits. GFP and RFP fluorescence ratio, overnight;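 active means inhibition of at least 50% in the primary cell screen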
# Numbers without * were called inactive; x = no result shown. Unless noted, no stated cut-off is given here; in the data, active means inhibition above about 40%; inactive means the rest.
SMILES,MT1-MMP act inh,Rpn11 block,CSN deneddyl inh,SUMO1 PPI mod,SKN-1 inh,DNMT1 block,DNMT1 confirm,DNMT1 interf,MT1-MMP conf,others
Cc1ccc(C=C2C(=O)c3ccccc3C2=O)s1,20.8,20.1,5.8,-10.8,22.1,2.8,x,x,x,
Cc1cc2cc(CNC(=S)NCc3ccccc3)ccc2n1C,46.1*,11.3,13.7,-4.1,36.0*,77.4*,1.8,1.8,7.6,
NS(=O)(=O)c1ccc(NC(=O)c2ccc(-c3ccccc3)cc2)cc1,4.0,100.8*,33.7,-2.8,1.2,73.3*,5.9,-4.0,x,Rpn11 confirm=119.2*;MMP-2 counter=13.5;Thrombin FP=17.5
Cc1cc2nc(/C=C/c3cccnc3)[nH]c2cc1C,26.8,1.2,1.4,-16.6,20.8,-4.4,x,x,x,
COc1ncc(-c2ccc(N3C(c4ccc([N+](=O)[O-])cc4)=Cc4ccccc4C3CC(C)=O)cc2)cn1 (stereo not drawn),0.8,x,2.1,-6.4,0.9,x,x,x,x,
CCOc1cc(/C=C2\C(=O)N(c3nc(-c4ccc(Br)cc4)cs3)N=C2c2ccccc2)ccc1O,62.9*,20.6,4.4,21.3,13.7,95.6*,92.8*,-4.9,6.9,Beacon interf DR=>99
COc1ccc(-n2nc(C(=O)NCC(=O)NC(C)C)c3ccccc3c2=O)cc1Cl,0.3,11.7,-4.4,-21.8,17.6,0.9,x,x,x,
O=C(O)c1cccc(N2C(=O)c3cc([N+](=O)[O-])cc4cc([N+](=O)[O-])cc(c34)C2=O)c1,41.9*,-19.5,34.3,29.3,-0.6,84.7*,18.3,-1.0,28.4,
COc1ccc(-c2noc(CCC(=O)N3CCN(c4cccc(OC)c4)CC3)n2)cc1,4.5,1.3,1.0,4.4,2.2,2.8,x,x,x,

# From PubChem BioAssay
